# High-throughput results: PubChem, several laboratories
# Hits are enriched below; roughly 1.3% of the tested compounds scored in any of these assays.
# Rpn11 inh: blocks the human proteasome subunit Rpn11; O00487; human 26S proteasome, Ub4-pepOG fluorescence polarization; 20S core pre-blocked with epoxomicin; inhibition, % at 20 µM; hit rate 0.59% among 360,000;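 active means inhibition at 20 µM, scaled to each plate's controls, above about 33%, limit read from the data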
# HNF4A DNA FP: change in binding of human HNF4 alpha to DNA; P41235; HNF4a-FITC DNA binding, fluorescence polarization, 1 h; activity change, % at 10 µM; hit rate 0.3% among 360,000; AID 1224865; in the data active means activity change above about 30%, passing the limit was not always enough
# TPT1 inhibitor: C. albicans TPT1 enzyme inhibition; hit rate 0.81% among 300,000; AID 1962; inhibition, % at 5 µM; recombinant caTPT1, FP RNA substrate dephosphorylation;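 active means inhibition above the mean of all tested compounds plus 3 SD, set per screening campaign, cut at about 24% in these data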;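 further: plate controls were DMSO alone for no effect and ferristatin control at 100 nM for full effect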
# aDG glyco act: alpha-DG glycosylation activation; AID 624168; activation, % at 10 µM; hit rate 0.22% among 360,000; Pro5-aDG cells, alpha-DG glycosylation AlphaScreen (IIH6); 0% Pro5, 100% B10-LARGE cell signal;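 active means activation of at least 8% versus controls, or a plate z-score of at least 8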;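 further: Pro5 are CHO cells carrying HIG-tagged alpha-DG that lacks glycosylation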
# CSN inh: CSN deneddylation inhibition. Q92905. AID 651999. Purified CSN, SCF-Nedd8-OG deneddylation, fluorescence polarization. inhibition, % at 12.5 µM. hit rate 0.38% among 360,000;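 active means pattern-corrected inhibition above about 35%, with an unprinted fluorescence ratio check between 0.5 and 1.5, limit read from the data, passing the limit was not always enough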;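 further: 0% = enzyme with substrate and 100% = substrate without enzyme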
#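 Test system: purified human Csn5 enzyme expressed in HEK293T cells. Amount: 0.24 nM enzyme. Reagent: SCFSkp2-Nedd8OG substrate at 10 nM final. Schedule: 90 min incubation of compound, enzyme and substrate at room temperature. Detection: fluorescence polarization. Read-out: % inhibition of substrate cleavage by Csn5.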
# XiGFP reactiv: reactivates the inactive X chromosome in mouse fibroblasts. XiGFP mouse fibroblasts, % GFP-positive cells imaging, 3 d; cells co-treated with 5-aza-dC sensitizer; scaled so ellipticine positive control = 100%. activation, % at 7.58 µM. hit rate 0.055% among 360,000. AID 743238;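 active means mean normalized replicate activation at least 10% and every replicate at or above 10%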;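 further: 0% = median of on-plate neutral control wells and 100% = ellipticine 6 µM median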
#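 System: 68-5-11 XiGFP fibroblast line; Timing: 3 days compound exposure; Compound dosing: one concentration, pinned; Benchmarks: positive control ellipticine, 6 µM final; Buffer or medium: DMEM containing 5-aza-dC.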
# Rpn11 inh conf: Rpn11 inhibition confirmation, single concentration. shares compounds with Rpn11 inh. purified human 26S proteasome, Ub4-pepOG fluorescence polarization; proteasome pretreated with epoxomicin. inhibition, % at 20 µM. hit rate 29% among 1,900. AID 602318
# MMP-2 inh: counter-screen for RPN11 inhibitors: inhibition of human MMP-2. AID 602330. recombinant MMP-2, FRET peptide cleavage fluorescence. inhibition, % at 20 µM. shares compounds with Rpn11 inh. hit rate 4% among 1,900;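 further: human MMP-2 activated beforehand with APMA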
# Target sequence (P08253 whole entry, looked up): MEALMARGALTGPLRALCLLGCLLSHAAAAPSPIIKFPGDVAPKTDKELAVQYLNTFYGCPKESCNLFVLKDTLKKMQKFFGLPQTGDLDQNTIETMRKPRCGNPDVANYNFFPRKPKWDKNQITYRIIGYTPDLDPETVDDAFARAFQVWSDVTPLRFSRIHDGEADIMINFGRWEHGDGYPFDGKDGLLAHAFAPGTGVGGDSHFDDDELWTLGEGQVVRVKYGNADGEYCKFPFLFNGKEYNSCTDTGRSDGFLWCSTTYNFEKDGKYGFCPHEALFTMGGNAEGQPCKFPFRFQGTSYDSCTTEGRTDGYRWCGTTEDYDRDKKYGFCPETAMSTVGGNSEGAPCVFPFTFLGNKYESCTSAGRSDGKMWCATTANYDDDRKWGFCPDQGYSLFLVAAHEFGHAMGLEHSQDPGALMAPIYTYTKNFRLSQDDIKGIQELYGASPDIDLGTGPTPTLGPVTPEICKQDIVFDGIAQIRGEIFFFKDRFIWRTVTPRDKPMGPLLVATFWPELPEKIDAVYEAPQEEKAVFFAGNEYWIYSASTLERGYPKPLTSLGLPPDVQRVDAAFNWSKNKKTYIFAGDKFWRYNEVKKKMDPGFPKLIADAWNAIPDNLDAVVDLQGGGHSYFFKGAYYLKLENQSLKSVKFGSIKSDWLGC
# Thrombin FP: counter-screen for RPN11 inhibitors: inhibition of bovine thrombin | shares compounds with Rpn11 inh | bovine thrombin cleavage of Ub4-pepOG, fluorescence polarization | inhibition, % at 20 µM | hit rate 13% among 1,900 | AID 602333;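 active means mean inhibition at least 40% at 20 µM, or signal 3 deviations below plate average, so some actives read negative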;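 further: plate controls were thrombin with DMSO for no effect and buffer wells lacking thrombin for full effect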
# An asterisk follows results filed as active; . = no result shown. Unless noted, no stated cut-off is given here; in the data, active means inhibition above about 40%; inactive means the rest.
SMILES,Rpn11 inh,HNF4A DNA FP,TPT1 inhibitor,aDG glyco act,CSN inh,XiGFP reactiv,Rpn11 inh conf,MMP-2 inh,Thrombin FP
COc1ccc(NC(=O)N(C)C[C@H]2OCCCC[C@@H](C)Oc3ccc(NC(=O)Nc4ccc(F)cc4)cc3C(=O)N([C@H](C)CO)C[C@@H]2C)cc1,.,.,.,.,.,0.3,.,.,.
C[C@@H]1CCCCO[C@@H](CN(C)S(C)(=O)=O)[C@@H](C)CN([C@@H](C)CO)C(=O)c2cc(N(C)C)ccc2O1,.,.,.,.,.,0.1,.,.,.
COC(=O)c1c(NC(C)=O)sc2c1CCCC2,-2.0,-1.8,-4.4,-0.3,-4.2,.,.,.,.
C/C(=N\NC(=O)Cc1ccccc1Cl)c1cccnc1,0.1,-2.5,1.5,0.0,0.7,0.4,.,.,.
O=C(NCC[C@@H]1CC[C@H](NC(=O)C2CCC2)[C@H](CO)O1)c1cc(Cl)cc(Cl)c1,.,.,.,.,.,-1.2,.,.,.
O=C(NCC1CCCO1)C(c1cccs1)N(Cc1cccs1)C(=O)c1ccc(-c2ccccc2)[nH]1 (stereo unspecified),52.2*,-1.8,4.4,-0.2,-10.1,0.0,13.9,6.2,13.1
O=C(COC(=O)c1cc2ccccc2cc1O)NC(=O)NCc1ccco1,44.3*,-4.6,1.6,-0.1,8.3,0.0,8.1,-14.2,2.6
Cc1cccc(-c2ccc([C@@H]3[C@@H](CO)N4C(=O)CN(C(=O)c5cnccn5)C[C@@H]34)cc2)c1,.,.,.,.,.,0.1,.,.,.
COc1ccc(CN2CCNC(=O)C2CC(=O)N(C)Cc2nccn2C)cc1OC (stereo unspecified),47.3*,2.1,1.7,0.7,-3.8,0.0,5.1,-28.0,33.1
FC(F)(F)c1cccc(NC(=S)Nc2ccc(Cl)c(Cl)c2)c1,36.8*,4.6,0.8,-0.1,1.1,0.1,-8.0,21.0,-24.1
CCOC(=O)c1c(C)[nH]c(O)c1C=Nc1ccc(Cl)cc1,55.1*,16.9,-0.2,-0.4,-3.6,.,23.2,-10.4,0.9
CC(=O)Oc1ccc(CCC(C)OC(C)=O)cc1 (stereo unspecified),57.5*,0.5,-2.0,0.0,4.5,.,-14.4,-0.4,-11.7
CC1(C)Cc2c(C#N)c(SCCC#N)nc(N3CCOCC3)c2CS1,67.0*,-5.0,-0.6,-0.5,-0.5,.,3.0,-18.7,-1.9
CCOc1ccc(NC(=S)NNc2ccnc3cc(Cl)ccc23)cc1,20.7,4.2,10.6,4.7,7.1,-0.1,.,.,.
C[C@H](CO)N1C[C@H](C)[C@H](CN(C)S(C)(=O)=O)Oc2ccc(NC(=O)Nc3ccc4c(c3)OCO4)cc2C1=O,.,.,.,.,.,0.0,.,.,.
COc1cc2ccccc2nn1,-3.1,1.3,-5.6,-0.1,-2.8,0.1,.,.,.
C[C@@H]1CN([C@@H](C)CO)C(=O)c2c(c3ccccc3n2C)-c2ccccc2CO[C@H]1CN(C)CC1CC1,.,.,.,.,.,-0.1,.,.,.
O=C(Nc1ccc2nn(-c3ccccc3)nc2c1)c1ccc(Br)o1,44.9*,-2.4,4.3,0.4,25.8,.,34.8,38.3,-5.8
CC1CCC2(CC1)NC(=O)N(CC(=O)Nc1sc3c(c1C(N)=O)CCC3)C2=O (stereo unspecified),64.7*,-14.9,20.6,0.3,27.4,0.0,8.7,26.4,3.3
Clc1cccc(-c2nc3ccc(Cl)cn3c2Cc2ccccc2)c1,29.4,15.2,.,0.2,8.5,0.2,.,.,.
CC(C)(C)NC(=O)C[C@H]1C[C@H](C(=O)N2CCCCC2)[C@@]2(CCc3ccccc3)c3[nH]c4cc(-c5ccco5)ccc4c3CCN2C1=O,53.0*,19.7,.,0.2,14.5,0.1,10.7,31.8,22.6
COc1ccc2c3c(n(C)c2c1)[C@@H](CO)N(C(=O)Nc1ccc(F)cc1)CC31CN(C(=O)NC2CCCC2)C1,.,.,.,.,.,0.4,.,.,.
CCCCCCSc1ccc(-c2nc3cc(C)ccn3c2NC2CCCCC2)cc1,58.1*,27.2,.,1.8,17.4,0.0,19.8,-14.8,6.0
O=C(/C=C/Nc1ccc(S(=O)(=O)Nc2ncccn2)cc1)c1cccs1,1.8,2.4,-1.4,0.1,1.7,-0.1,.,.,.
N#Cc1ccccc1NC(=O)C1CC(=O)N(c2ccc3c4c(cccc24)CC3)C1 (stereo unspecified),4.5,0.9,-1.0,-0.1,3.0,0.0,.,.,.
SMILES,Rpn11 inh,HNF4A DNA FP,TPT1 inhibitor,aDG glyco act,CSN inh,XiGFP reactiv,Rpn11 inh conf,MMP-2 inh,Thrombin FP
Cc1ccc(S(=O)(=O)N[C@H]2C=C[C@H](CC(=O)N3CCc4ccccc4C3)O[C@H]2CO)cc1,.,.,.,.,.,-0.5,.,.,.
CC(C)S(=O)(=O)C1=NSC2=NC(=O)/C(=C\c3ccc(-c4ccccc4)o3)C(=N)N21,50.6*,25.2,11.8,0.0,11.5,.,36.5,13.8,19.6
COCCNC(=O)CN(CC1CCCO1)C(=O)CCC(=O)Nc1ccccn1 (stereo unspecified),50.5*,-1.5,-4.8,-0.4,-4.9,.,-13.1,-30.2,-20.8
Fc1ccc(N2CCN(C3=Nc4cccc5cccc3c45)CC2)cc1,41.8*,14.8,19.3,0.2,11.1,0.0,8.2,-24.9,-0.3
Cc1ccc(-c2ccc([C@H]3[C@@H](CO)N4C(=O)CN(C(=O)c5cccnc5)C[C@H]34)cc2)cc1,.,.,.,.,.,0.0,.,.,.
C[C@@H]1CN([C@@H](C)CO)C(=O)c2cc(/C=C/c3ccccc3)cnc2O[C@H]1CN(C)C(=O)c1ccc(F)cc1,.,.,.,.,.,-0.6,.,.,.
Cc1nn2c(N3CCCC3)c3c(nc2c1-c1ccccc1)CCC3,110.4*,-3.2,3.6,-0.1,2.2,0.0,27.5,-8.8,5.5
COc1ccccc1-c1cnc2c(c1)C(=O)N([C@@H](C)CO)C[C@@H](C)[C@H](CN(C)Cc1cccc(F)c1)O2,.,.,.,.,.,2.5,.,.,.
O=C(Nc1cccc(Cl)c1)N[C@@H]1CC[C@@H](CCNC(=O)C2CC2)O[C@H]1CO,.,.,.,.,.,0.6,.,.,.
COc1cccc(-c2nn(C)c3sc(C(=O)NCCCN(C)Cc4ccccc4)cc23)c1,87.7*,1.1,-4.5,0.3,0.9,0.3,-16.6,-9.7,-16.8
COc1ccc(C2SCC(=O)N2c2c(C)n(C)n(-c3ccccc3)c2=O)cc1OC (stereo unspecified),31.1*,0.4,-0.5,-0.2,-8.7,.,-2.3,-28.7,1.3
COc1ccc(OC)c(/C=N/NC(=O)CSc2cc(C)nc3c(OC)cccc23)c1,56.0*,4.2,-4.4,0.0,-5.0,0.0,17.2,-8.1,-8.9
Cc1noc(C)c1NC(=O)N(C)C[C@H]1OCCCC[C@@H](C)Oc2ccc(NC(=O)Cc3ccccc3)cc2C(=O)N([C@@H](C)CO)C[C@H]1C,.,.,.,.,.,-1.1,.,.,.
